Measured values as given in ChEMBL document CHEMBL3875221, “New N- and O-arylpiperazinylalkyl pyrimidines and 2-methylquinazolines derivatives as 5-HT7 and 5-HT1A receptor ligands: Synthesis, structure-activity relationships, and molecular modeling studies” (Bioorg Med Chem, 2017).

Assays:
[1] = target: T1, 5-hydroxytryptamine receptor 7 (Homo sapiens, UniProt P34969); assay: Displacement of [3H]-5-HT from recombinant human 5-HT7A receptor expressed in CHOK1 cell membranes after 40 mins by liquid scintillation counting method; parameters: species or system CHO-K1
In short: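 Membranes (15 µg protein/sample) in 50 mM Tris-HCl pH 7.4 with 4 mM MgCl2, incubated 40 min at 27 °C with [3H]-5-HT (5 nM final). Nonspecific binding with 10 µM serotonin. Stopped by vacuum filtration on PEI-soaked GF/C filters, ice-cold Tris washes.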

[2] = target: T2, 5-hydroxytryptamine receptor 1A (Homo sapiens, UniProt P08908); assay: Displacement of [3H]-8-OH-DPAT from recombinant human 5-HT1A receptor expressed in CHOK1 cell membranes after 1 hr by liquid scintillation counting method; parameters: species or system CHO-K1
T2 sequence (P08908 whole entry): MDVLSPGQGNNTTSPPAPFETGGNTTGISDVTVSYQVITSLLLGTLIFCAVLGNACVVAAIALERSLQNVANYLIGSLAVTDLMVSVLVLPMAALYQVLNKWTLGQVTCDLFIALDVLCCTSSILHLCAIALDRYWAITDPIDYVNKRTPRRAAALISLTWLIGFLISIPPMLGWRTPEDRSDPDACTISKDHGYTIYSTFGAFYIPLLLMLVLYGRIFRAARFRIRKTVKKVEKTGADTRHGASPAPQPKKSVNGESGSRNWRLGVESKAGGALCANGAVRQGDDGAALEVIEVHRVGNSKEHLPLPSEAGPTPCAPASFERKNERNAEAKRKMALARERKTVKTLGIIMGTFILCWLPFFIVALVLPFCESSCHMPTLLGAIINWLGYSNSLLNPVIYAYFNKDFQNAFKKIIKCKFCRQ

[3] = target: T1, 5-hydroxytryptamine receptor 7; assay: Antagonist activity at recombinant human 5-HT7 receptor expressed in HEK293 cells assessed as inhibition of 5-CT-induced increase in cAMP level at 10^-6M after 30 mins by TR-FRET assay relative to control; assay type: functional, cell-based
In short: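 Stably transfected HEK293 cells in stimulation buffer (HBSS, 5 mM HEPES, 0.5 mM IBMX, 0.1% BSA) exposed to 10 nM 5-CT with test ligand for 30 min at room temperature. Lysis with Eu-cAMP/ULight-anti-cAMP, 1 h, then TR-FRET readout of cAMP.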

[4] = target: T3, 5-hydroxytryptamine receptor 1A (Homo sapiens) (UniProt P08908); assay: Antagonist activity at recombinant human 5-HT1A receptor expressed in HEK293 cells assessed as inhibition of 8-OH-DPAT-induced decrease in cAMP level at 10^-6M after 30 mins in presence of forskolin by TR-FRET assay relative to control; assay type: functional, cell-based
T3 sequence (whole entry): T2 sequence (P08908 whole entry)
In short: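 Stable HEK293 cells grown in DMEM with 10% dialysed FBS and G418, resuspended in HBSS/HEPES buffer with 0.5 mM IBMX and 0.1% BSA. Stimulated with 1 µM forskolin plus 1 µM (R)-(+)-8-OH-DPAT alongside test ligand, 30 min at room temperature. cAMP by LANCE Ultra TR-FRET after lysis, 1 h.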

T1 sequence (P34969 whole entry): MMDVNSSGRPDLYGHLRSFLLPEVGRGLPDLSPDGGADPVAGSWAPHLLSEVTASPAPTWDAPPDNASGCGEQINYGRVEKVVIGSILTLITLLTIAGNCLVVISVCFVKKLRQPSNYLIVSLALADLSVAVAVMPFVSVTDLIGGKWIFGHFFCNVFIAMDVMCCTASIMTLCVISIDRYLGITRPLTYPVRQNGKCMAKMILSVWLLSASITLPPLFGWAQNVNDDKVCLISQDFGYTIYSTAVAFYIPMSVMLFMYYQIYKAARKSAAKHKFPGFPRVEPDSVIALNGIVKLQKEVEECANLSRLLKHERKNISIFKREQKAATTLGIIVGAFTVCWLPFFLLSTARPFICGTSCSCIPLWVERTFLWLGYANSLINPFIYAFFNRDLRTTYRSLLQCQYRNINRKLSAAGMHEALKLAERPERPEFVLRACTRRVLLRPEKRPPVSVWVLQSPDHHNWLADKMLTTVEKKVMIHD

Row | SMILES | Ki [1] [nM] | Ki [2] [nM] | inhibition [3] [%] | inhibition [4] [%]
1 | Clc1ccc(N2CCN(CCCCCOc3cc(-c4ccccc4)ncn3)CC2)cc1 | 1380 | 90.3 |  | 
2 | O=c1cc(-c2ccccc2)ncn1CCCCCN1CCN(Cc2ccccc2)CC1 | 1330 | 772 |  | 
3 | O=c1cc(-c2ccccc2)ncn1CCCCCN1CCN(c2ccccc2)CC1 | 613 | 111 |  | 
4 | c1ccc(CN2CCN(CCCCCOc3cc(-c4ccccc4)ncn3)CC2)cc1 | 990 | 1030 |  | 
5 | CC1CCN(CC[C@H]2CCCN2S(=O)(=O)c2cccc(O)c2)CC1 |  |  | 97 | 
6 | Cc1nc2ccccc2c(=O)n1CCCCCN1CCN(c2ccc(Cl)cc2)CC1 | 327 | 100 |  | 
7 | O=c1cc(-c2ccccc2)ncn1CCCCCN1CCN(c2ccc(Cl)cc2)CC1 | 1310 | 167 |  | 

Results, then the compound that gave them:

Row | Ki [1] [nM] | Ki [2] [nM] | inhibition [3] [%] | inhibition [4] [%] | SMILES
8 | 143 | 33.5 |  |  | c1ccc(-c2cc(OCCCCCN3CCN(c4ccccc4)CC3)ncn2)cc1
9 | 276 | 24.7 |  |  | Cc1nc(OCCCCCN2CCN(c3ccccc3)CC2)c2ccccc2n1
10 | 181 | 52.1 |  |  | Cc1nc(OCCCCCN2CCN(c3ccc(Cl)cc3)CC2)c2ccccc2n1
11 | 44.8 | 17.4 |  |  | Clc1cccc(N2CCN(CCCCCOc3cc(-c4ccccc4)ncn3)CC2)c1
12 | 94.7 | 17.8 |  |  | O=c1cc(-c2ccccc2)ncn1CCCCCN1CCN(c2cccc(Cl)c2)CC1
13 | 35.1 | 8.21 |  |  | Cc1nc2ccccc2c(=O)n1CCCCCN1CCN(c2cccc(Cl)c2)CC1
14 | 53.7 | 18.6 |  |  | Cc1nc2ccccc2c(=O)n1CCCCCN1CCN(c2ccccc2)CC1
15 | 23.5 | 6.96 | 5.5 | 6 | CCOc1ccccc1N1CCN(CCCCCOc2cc(-c3ccccc3)ncn2)CC1
16 | 45.1 | 25.9 |  |  | CCOc1ccccc1N1CCN(CCCCCn2cnc(-c3ccccc3)cc2=O)CC1
17 | 8.42 | 2.99 | 19.5 | 18 | CCOc1ccccc1N1CCN(CCCCCn2c(C)nc3ccccc3c2=O)CC1
